Laboratory results published in ChEMBL document CHEMBL3098056, “Small molecule inhibitors of anthrax lethal factor toxin” (Bioorg Med Chem, 2014).

How the values were obtained:
[1] = target: Botulinum neurotoxin type A (Clostridium botulinum, UniProt P0DPI0); test: Inhibition of Clostridium bolulinum BoNT/A assessed as cleavage of MOCAc-Lys-Lys-Val-Tyr-Pro-Tyr-Pro-Met-Glu-Lys(Dnp)-NH2 after 40 mins by FRET assay
How it was run: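 BoNT/A light chain (2 nM) in a 96-well FRET format. Reactions were stopped with acetic acid to 0.5% and cleaved-substrate fluorescence read at 485 nm with excitation at 398 nm. The same format served for IC50 and mechanism kinetics.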

Interstitial collagenase = target: T1, Interstitial collagenase (Homo sapiens, UniProt P03956); test: Inhibition of human MMP-1 after 60 mins by FRET assay
T1 sequence (P03956 whole entry): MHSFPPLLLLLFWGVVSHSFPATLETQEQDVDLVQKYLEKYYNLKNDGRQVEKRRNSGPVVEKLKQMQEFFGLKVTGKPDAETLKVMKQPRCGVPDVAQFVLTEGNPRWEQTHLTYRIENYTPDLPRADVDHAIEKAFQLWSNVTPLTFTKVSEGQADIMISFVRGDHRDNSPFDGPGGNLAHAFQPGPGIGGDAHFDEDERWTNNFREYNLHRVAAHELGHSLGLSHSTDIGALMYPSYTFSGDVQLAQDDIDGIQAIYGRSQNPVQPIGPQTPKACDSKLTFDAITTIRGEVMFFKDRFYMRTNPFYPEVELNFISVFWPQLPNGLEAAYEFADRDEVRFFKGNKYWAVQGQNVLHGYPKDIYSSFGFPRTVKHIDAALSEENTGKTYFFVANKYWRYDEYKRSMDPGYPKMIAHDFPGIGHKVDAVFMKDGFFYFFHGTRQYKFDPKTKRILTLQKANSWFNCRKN
How it was run: (§1)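 MMP-1 (38 nM) or MMP-9 (13 nM) with 50 fluorogenic substrate in 50 mM MOPS pH 6.0 and 0.05% NP-40, 37 °C for 60 min (linear range 90 min). Stopped with acetic acid (0.5% final); emission at 440 nm, excitation at 340 nm.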

Lethal factor [2] = target: T2, Lethal factor (Bacillus anthracis, UniProt P15917); test: Inhibition of Bacillus anthracis lethal factor assessed as MCA-KKVYPYPME[dnp]K amide cleavage after 30 mins by fluorescence plate reader analysis
T2 sequence (P15917 whole entry): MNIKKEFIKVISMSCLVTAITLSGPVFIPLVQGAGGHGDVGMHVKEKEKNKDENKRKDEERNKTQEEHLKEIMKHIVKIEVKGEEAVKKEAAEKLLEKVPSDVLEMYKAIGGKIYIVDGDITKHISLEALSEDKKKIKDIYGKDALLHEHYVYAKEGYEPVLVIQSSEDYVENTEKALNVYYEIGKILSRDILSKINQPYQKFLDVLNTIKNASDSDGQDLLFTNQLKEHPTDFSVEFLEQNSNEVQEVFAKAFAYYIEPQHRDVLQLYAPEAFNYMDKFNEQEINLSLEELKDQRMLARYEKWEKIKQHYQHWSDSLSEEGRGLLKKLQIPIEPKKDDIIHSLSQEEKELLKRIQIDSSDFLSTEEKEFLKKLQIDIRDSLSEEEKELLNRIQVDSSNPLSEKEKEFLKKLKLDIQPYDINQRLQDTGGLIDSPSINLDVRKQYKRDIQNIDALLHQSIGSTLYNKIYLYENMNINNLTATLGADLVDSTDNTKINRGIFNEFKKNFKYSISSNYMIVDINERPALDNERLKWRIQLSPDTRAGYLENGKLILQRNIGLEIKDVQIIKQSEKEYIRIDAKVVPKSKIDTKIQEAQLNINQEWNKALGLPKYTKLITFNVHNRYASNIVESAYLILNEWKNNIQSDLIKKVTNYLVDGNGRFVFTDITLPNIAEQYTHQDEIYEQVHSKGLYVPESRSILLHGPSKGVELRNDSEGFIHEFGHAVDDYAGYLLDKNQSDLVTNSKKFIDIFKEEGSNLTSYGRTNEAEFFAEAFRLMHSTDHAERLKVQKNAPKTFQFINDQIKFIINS

[3] = target: Matrix metalloproteinase-9 (Homo sapiens, UniProt P14780); test: Inhibition of human MMP-9 after 60 mins by FRET assay; how it was run: as §1
Lethal factor [4] = target: T2, Lethal factor; test: Inhibition of Bacillus anthracis lethal factor
How it was run: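 FRET-based assay: LF cleaves a SNAP-derived fluorogenic peptide, and cleavage is read as a change in fluorescence.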

Chain of Botulinum neurotoxin type A (P0DPI0 2-448 limits assumed): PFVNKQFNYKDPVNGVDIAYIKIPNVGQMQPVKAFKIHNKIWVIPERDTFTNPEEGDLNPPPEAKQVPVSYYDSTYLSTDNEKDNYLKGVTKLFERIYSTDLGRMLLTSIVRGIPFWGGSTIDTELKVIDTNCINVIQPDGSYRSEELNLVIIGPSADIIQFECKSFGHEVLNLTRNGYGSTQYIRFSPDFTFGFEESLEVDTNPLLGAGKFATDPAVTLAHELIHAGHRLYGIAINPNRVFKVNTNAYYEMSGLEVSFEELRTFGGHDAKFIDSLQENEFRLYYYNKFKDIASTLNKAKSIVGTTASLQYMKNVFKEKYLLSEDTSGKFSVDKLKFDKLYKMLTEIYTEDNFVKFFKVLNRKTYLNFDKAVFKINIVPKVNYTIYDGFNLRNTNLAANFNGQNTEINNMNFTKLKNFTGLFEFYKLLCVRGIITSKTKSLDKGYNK
Chain of Matrix metalloproteinase-9 (P14780 whole entry): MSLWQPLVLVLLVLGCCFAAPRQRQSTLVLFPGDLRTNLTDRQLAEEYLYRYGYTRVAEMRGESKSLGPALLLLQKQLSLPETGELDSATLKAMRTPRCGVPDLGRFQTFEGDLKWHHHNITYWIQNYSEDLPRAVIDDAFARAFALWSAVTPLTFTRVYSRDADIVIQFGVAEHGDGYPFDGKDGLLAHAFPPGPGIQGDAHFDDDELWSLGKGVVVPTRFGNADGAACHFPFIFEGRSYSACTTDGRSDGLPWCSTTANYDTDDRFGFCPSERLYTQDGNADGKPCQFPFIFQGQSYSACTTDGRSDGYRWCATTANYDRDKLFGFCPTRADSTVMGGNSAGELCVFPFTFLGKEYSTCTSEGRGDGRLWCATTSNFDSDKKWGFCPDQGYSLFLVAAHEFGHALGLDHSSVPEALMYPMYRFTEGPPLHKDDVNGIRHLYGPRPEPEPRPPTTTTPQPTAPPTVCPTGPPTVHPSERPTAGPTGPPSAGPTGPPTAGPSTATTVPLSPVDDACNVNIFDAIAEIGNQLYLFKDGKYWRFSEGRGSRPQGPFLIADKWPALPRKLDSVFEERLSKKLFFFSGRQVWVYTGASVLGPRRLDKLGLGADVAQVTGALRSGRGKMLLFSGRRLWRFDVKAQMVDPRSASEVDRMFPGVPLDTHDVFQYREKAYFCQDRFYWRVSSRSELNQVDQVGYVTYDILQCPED

Row | SMILES | IC50 [1] [µM] | IC50 (Interstitial collagenase) [µM] | IC50 (Lethal factor [2]) [µM] | IC50 [3] [µM] | IC50 (Lethal factor [4]) [µM] | Ki (Lethal factor [4]) [µM]
1 | Cc1cc(N)c2cc(NC(=O)CCc3ccccc3C(F)(F)F)ccc2n1 | > 100 | > 100 | 38 | > 100 |  | 
2 | Cc1cc(N)c2cc(NC(=O)COc3ccc(OCc4ccccc4)cc3)ccc2n1 | > 100 | > 100 | 33 | > 100 |  | 
3 | COc1ccc(OC)c(CCC(=O)Nc2ccc3nc(C)cc(N)c3c2)c1 | > 100 |  | > 100 |  |  | 
4 | Cc1cc(N)c2cc(NC(=O)c3ccco3)ccc2n1 | 47 |  | > 100 |  |  | 
5 | Cc1cc(N)c2cc(NC(=O)Nc3ccc(-c4ccccc4)cc3)ccc2n1 | 79 |  | 79 |  |  | 
6 | Cc1cc(N)c2cc(NC(=O)c3cccc(C(=O)c4ccccc4)c3)ccc2n1 | > 100 |  | 73 |  |  | 
7 | Cc1cc(N)c2cc(NC(=O)c3cccc(-c4ccc(N(C)C)cc4)c3)ccc2n1 | 69 |  |  | > 100 |  | 
8 | Cc1cc(N)c2cc(NC(=O)Cc3ccccc3)ccc2n1 | > 100 |  | > 100 |  |  | 
9 | Cc1cc(N)c2cc(NC(=O)CCc3ccccc3Cl)ccc2n1 | > 100 |  | > 100 |  |  | 
10 | Cc1cc(N)c2cc(NC(=O)Nc3ccc4nc(C)cc(N)c4c3)ccc2n1 [AMINOQUINURIDE] | 7.2 | 31 | 3.2 | 100 |  | 
11 | Cc1cc(N)c2cc(NC(=O)c3cccc(-c4cnc5ccccc5c4)c3)ccc2n1 | 45 | > 100 | 5.7 | 16 |  | 
12 | COc1ncccc1CCC(=O)Nc1ccc2nc(C)cc(N)c2c1 | > 100 | > 100 | 41 | > 100 |  | 
13 | Cc1cc(N)c2cc(NC(=O)c3ccc(N4CCOCC4)cc3)ccc2n1 | 27 |  | > 100 |  |  | 
14 | Cc1cc(N)c2cc(NC(=O)c3cccc(N(C)C)c3)ccc2n1 | > 100 |  | > 100 |  |  | 
15 | Cc1cc(N)c2cc(NC(=O)c3cccc(-c4ccc5ncccc5c4)c3)ccc2n1 | 26 | > 100 | 4.6 | > 100 |  | 
16 | Cc1cc(N)c2cc(NC(=O)c3ccc(-c4cnc5ccccc5c4)cc3)ccc2n1 | > 100 | 78 | 3 | 11 |  | 
17 | COc1ccc(CCC(=O)Nc2ccc3nc(C)cc(N)c3c2)cc1 | > 100 |  | > 100 |  |  | 
18 | Cc1cc(=S)c(O)c(C(=S)NCc2ccc(-c3ccccc3)cc2)o1 |  |  |  |  | 14 | 
19 | COc1cccc(CCC(=O)Nc2ccc3nc(C)cc(N)c3c2)c1OC | > 100 |  | > 100 |  |  | 
20 | COc1ccc(NC(=O)Nc2ccc3nc(C)cc(N)c3c2)cc1 | 41 |  | > 100 |  |  | 

Row | SMILES | IC50 [1] [µM] | IC50 (Interstitial collagenase) [µM] | IC50 (Lethal factor [2]) [µM] | IC50 [3] [µM] | IC50 (Lethal factor [4]) [µM] | Ki (Lethal factor [4]) [µM]
21 | CCOC(=O)c1ccc(NC(=O)Nc2ccc3nc(C)cc(N)c3c2)cc1 | 51 |  | 87 |  |  | 
22 | Cc1cc(N)c2cc(NC(=O)Cc3ccc4c(c3)OCO4)ccc2n1 | > 100 |  | > 100 |  |  | 
23 | Cc1cc(N)c2cc(NC(=O)c3cccc(-c4cncc5ccccc45)c3)ccc2n1 | > 100 | 50 | 21 | 48 |  | 
24 | Cc1cc(N)c2cc(NC(=O)c3ccc(-c4cccc5cccnc45)cc3)ccc2n1 | 65 | > 100 | 11 | 17 |  | 
25 | Cc1cc(N)c2cc(NC(=O)CCc3ccccc3OC(=O)c3ccccc3)ccc2n1 | > 100 |  | > 100 |  |  | 
26 | COc1ccc2[nH]c(C(=O)Nc3ccc4nc(C)cc(N)c4c3)cc2c1 | 35 |  | 44 | > 100 |  | 
27 | O=C(N/N=C/c1cc([N+](=O)[O-])ccc1O)c1ccc(O)c(O)c1 |  |  |  |  |  | 1.1
28 | Cc1cc(N)c2cc(NC(=O)CCc3ccccc3C)ccc2n1 | > 100 |  | > 100 |  |  | 
29 | Cc1cc(N)c2cc(NC(=O)c3ccc(Oc4ccccc4)cc3)ccc2n1 | > 100 | > 100 | 70 | > 100 |  | 
30 | Cc1cc(N)c2cc(NC(=O)Nc3ccc(F)cc3)ccc2n1 | 32 |  | 95 |  |  | 
31 | CCCOc1ccccc1CCC(=O)Nc1ccc2nc(C)cc(N)c2c1 | > 100 |  | > 100 |  |  | 
32 | COc1ccccc1/C=C/C(=O)Nc1ccc2nc(C)cc(N)c2c1 | > 100 | > 100 | 46 | > 100 |  | 
33 | Cc1cc(N)c2cc(NC(=O)c3cccc(-c4cccc5cccnc45)c3)ccc2n1 | 79 | > 100 | 36 | > 100 |  | 
34 | Cc1cc(N)c2cc(NC(=O)Nc3ccc(C(=O)c4ccccc4)cc3)ccc2n1 | 67 | > 100 | 26 | > 100 |  | 
35 | Cc1cc(N)c2cc(NC(=O)c3ccc(-c4cccnc4)cc3)ccc2n1 | 23 |  | 43 | > 100 |  | 
36 | COc1cc(Cl)ccc1CCC(=O)Nc1ccc2nc(C)cc(N)c2c1 | > 100 |  | 78 |  |  | 
37 | COc1cccc(CCC(=O)Nc2ccc3nc(C)cc(N)c3c2)c1 | > 100 |  | > 100 |  |  | 
38 | COc1ccc(Cl)cc1CCC(=O)Nc1ccc2nc(C)cc(N)c2c1 | > 100 |  | > 100 |  |  | 
39 | COc1cc(Br)ccc1CCC(=O)Nc1ccc2nc(C)cc(N)c2c1 | > 100 |  | 58 |  |  | 
40 | COc1ccccc1CNC(=O)Nc1ccc2nc(C)cc(N)c2c1 | > 100 |  | > 100 |  |  | 

Row | SMILES | IC50 [1] [µM] | IC50 (Interstitial collagenase) [µM] | IC50 (Lethal factor [2]) [µM] | IC50 [3] [µM] | IC50 (Lethal factor [4]) [µM] | Ki (Lethal factor [4]) [µM]
41 | Cc1cc(N)c2cc(NC(=O)CCc3ccc(F)cc3)ccc2n1 | > 100 |  | > 100 |  |  | 
42 | Cc1cc(N)c2cc(NC(=O)c3ccc(-c4ccccc4)cc3)ccc2n1 | > 100 |  | 48 | > 100 |  | 
43 | Cc1cc(N)c2cc(NC(=O)c3cccc(-c4cccc5ncccc45)c3)ccc2n1 | 68 | 65 | 33 | 50 |  | 
44 | Cc1cc(N)c2cc(NC(=O)c3cc4ccccc4o3)ccc2n1 | > 100 |  | 90 |  |  | 
45 | Cc1cc(N)c2cc(NC(=O)CCc3ccccc3)ccc2n1 | > 100 |  | > 100 |  |  | 
46 | COc1ccc(/C=C/C(=O)Nc2ccc3nc(C)cc(N)c3c2)cc1 | > 100 |  | 55 |  |  | 
47 | Cc1cc(N)c2cc(NC(=O)c3ccc(-c4cncc5ccccc45)cc3)ccc2n1 | 65 | > 100 | 13 | 9.4 |  | 
48 | COc1ccccc1CC(=O)Nc1ccc2nc(C)cc(N)c2c1 | > 100 |  | > 100 |  |  | 
49 | Cc1cc(N)c2cc(NC(=O)NCc3ccccc3Cl)ccc2n1 | > 100 |  | 61 |  |  | 
50 | Cc1cc(N)c2cc(NC(=O)c3cccnc3)ccc2n1 | > 100 |  | > 100 |  |  | 
51 | Cc1cc(N)c2cc(NC(=O)Cc3ccccc3Cl)ccc2n1 | > 100 |  | > 100 |  |  | 
52 | CCOc1ccccc1CCC(=O)Nc1ccc2nc(C)cc(N)c2c1 | > 100 |  | > 100 |  |  | 
53 | COc1ccc(Br)cc1CCC(=O)Nc1ccc2nc(C)cc(N)c2c1 | > 100 |  | > 100 |  |  | 
54 | Cc1cc(N)c2cc(NC(=O)c3ccc(-c4cccc5ncccc45)cc3)ccc2n1 | 34 |  | 10 |  |  | 
55 | Cc1cc(N)c2cc(NC(=O)Nc3ccc4c(c3)OCO4)ccc2n1 | 41 |  | > 100 |  |  | 
56 | COc1ccncc1CCC(=O)Nc1ccc2nc(C)cc(N)c2c1 | > 100 |  | > 50 |  |  | 
57 | COc1ccsc1CCC(=O)Nc1ccc2nc(C)cc(N)c2c1 | > 100 |  | > 100 |  |  | 
58 | Cc1cc(N)c2cc(NC(=O)Nc3ccc(C(C)C)cc3)ccc2n1 | 62 |  | 83 |  |  | 
